Compound activity from PubChem BioAssay.
IDH1 mut inh: blocks human IDH1 R132H reductase activity. O75874. diaphorase/resazurin fluorescence, 60 min. inhibition, % at 10 µM. 70,000 compounds, 0.18% hits. AID 624101; in the data active = inhibition above about 34%; inconclusive = no clear call, values can overlap the other calls; inactive = below about 11%;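 also: 0% = DMSO and 100% = no enzyme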
GASC1 inh: KDM4C (human) demethylase inhibition | 96,000 compounds, 0.15% hits | inhibition, % at 12.5 µM | GST-KDM4C 2-372, H3K9me3 peptide, LANCE TR-FRET | Q9H3R0;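 active = mean replicate inhibition above about 25%, with at least 55% of replicates also reaching it, limit read from the data, passing the limit was not always enough; inconclusive = only one of those two conditions met; inactive = neither condition met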
Target sequence (Q9H3R0 2-372 limits assumed): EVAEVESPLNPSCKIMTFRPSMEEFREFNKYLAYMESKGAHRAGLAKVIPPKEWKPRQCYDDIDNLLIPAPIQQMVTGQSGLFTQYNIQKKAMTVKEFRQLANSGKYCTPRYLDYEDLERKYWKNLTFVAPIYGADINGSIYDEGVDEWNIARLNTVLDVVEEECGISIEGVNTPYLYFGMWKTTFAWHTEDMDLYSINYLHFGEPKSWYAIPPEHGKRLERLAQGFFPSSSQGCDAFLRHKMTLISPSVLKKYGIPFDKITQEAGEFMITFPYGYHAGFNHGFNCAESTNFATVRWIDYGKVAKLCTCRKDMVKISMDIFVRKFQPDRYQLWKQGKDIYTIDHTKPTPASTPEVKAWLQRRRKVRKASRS
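Assay system: GST-GASC-1 enzyme fragment 2-372 | Amount: 10 nM enzyme | Medium: HEPES buffer, pH 7.5, plus ascorbate | Reagent: H3K9me3 peptide substrate, Fe(II), 2-oxoglutarate | Doses: Single-point compound screen | Incubation: 30 min demethylation and 1 h detection at room temperature | Measured by: LANCE TR-FRET, excitation 340 nm, emissions 618 and 671 nm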
Pf Dd2 inh: inhibitors of Plasmodium falciparum Dd2 growth. P. falciparum Dd2 growth, SYBR Green, 72 h; stronger effect = lower value. activity change, % at 10 µM. 94,000 compounds, 2.3% hits; in the data active = activity change below about -80%; inconclusive = no clear call, values can overlap the other calls
T cruzi growth-1: inhibitors of T. cruzi proliferation; 77,000 compounds, 5.9% hits; T. cruzi beta-gal in NIH3T3, GalScreen luminescence, 90 h; inhibition, % at 8.34 µM;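 active = mean inhibition above about 93%, with at least 55% of replicates each passing it, limit read from the data, passing the limit was not always enough; inconclusive = only one of those two conditions holds; inactive = neither condition holds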
T cruzi growth-2: blocks T. cruzi growth in NIH3T3 host cells | inhibition, % at 8.35 µM | shares compounds with T cruzi growth-1 | 5,600 compounds, 72% hits | AID 651739 | T. cruzi beta-gal in NIH3T3, GalScreen luminescence, 90 h;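 active = mean replicate inhibition above about 95% and at least 55% of replicates individually reaching it, limit read from the data; inconclusive = only one of the two criteria is met; inactive = neither criterion is met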
T cruzi growth-3: inhibitors of T. cruzi proliferation | 5,600 compounds, 21% hits | T. cruzi beta-gal in NIH3T3, GalScreen luminescence, 90 h | shares compounds with T cruzi growth-1 | inhibition, % at 2.09 µM;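 active = mean inhibition above about 95%, with at least 55% of replicates also reaching it, limit read from the data; inconclusive = meets just one of the two conditions; inactive = meets neither condition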;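 also: plate controls were neutral control median for no effect and positive control median for full effect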
3T3 cytotox: cytotoxicity in mouse NIH/3T3 fibroblasts. shares compounds with T cruzi growth-1. NIH/3T3 viability, CellTiter-Glo ATP luminescence, 90 h. cytotoxicity (signal decrease), % at 8.35 µM. 5,600 compounds, 14% hits. AID 651742;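 active = mean signal decrease across replicates above about 35% based on untreated-well scatter, with enough replicates individually passing, limit read from the data; inconclusive = no rule stated though some were filed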;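 also: 0% = median of neutral control wells and 100% = median of positive control wells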
NIH3T3 tox 2: cytotoxicity in mouse NIH/3T3 fibroblasts; shares compounds with T cruzi growth-1; NIH/3T3 viability, CellTiter-Glo ATP luminescence, 90 h; inhibition, % at 24.9 µM; 5,600 compounds, 56% hits;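 active = mean loss of cell viability signal at or above a set limit, and enough replicates individually reaching it; inconclusive = meets only the mean limit or only the replicate share; inactive = meets neither condition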;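 also: 0% = median of neutral control wells and 100% = median of positive control wells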
* marks the source's active call; other numbers are inactive results; ? = inconclusive; . = no result given. Rows were chosen to be rich in hits. Some 5.9% of all compounds tested hit in one or more screens of this group.

SMILES	IDH1 mut inh	GASC1 inh	Pf Dd2 inh	T cruzi growth-1	T cruzi growth-2	T cruzi growth-3	3T3 cytotox	NIH3T3 tox 2
C[C@H]1CN([C@@H](C)CO)S(=O)(=O)c2ccc(C#CCC3CCCC3)cc2O[C@H]1CN(C)C(=O)CN(C)C	0	-1	-69	107	.	.	.	.
COc1ccc(S(=O)(=O)N(C)C[C@@H]2OCCCC[C@@H](C)Oc3ccc(NS(=O)(=O)c4ccc(F)cc4)cc3C(=O)N([C@@H](C)CO)C[C@@H]2C)cc1	5	0	-64	112*	101*	65	-1	53*
N#C/C(=C\c1ccc(C2=CCOc3ccccc32)s1)S(=O)(=O)c1ccccc1	0	.	.	.	.	.	.	.
COc1ccccc1S(=O)(=O)N1CC[C@@H]2[C@H]1c1cc(-c3cccc(C#N)c3)ccc1N(C)[C@H]2CO	.	-1	22	106*	105*	63	?	33*
Cc1cc(C)c(S(=O)(=O)N(CC(=O)Nc2ccccc2C(F)(F)F)C2CCCCC2)c(C)c1	0	.	.	.	.	.	.	.
CN(C)CC(=O)N1CC[C@@H]2[C@H]1c1cc(-c3ccccc3F)ccc1N(C)[C@@H]2CO	.	2	-16	113*	102*	19	-8	24*
C[C@@H]1CN([C@H](C)CO)C(=O)c2cccc(NC(=O)Nc3ccccc3)c2O[C@@H]1CN(C)Cc1ccc(C(=O)O)cc1	.	0	10	.	.	.	.	.
C[C@@H]1CN([C@H](C)CO)S(=O)(=O)c2ccc(C#Cc3ccc(F)cc3)cc2O[C@H]1CN(C)S(C)(=O)=O	0	-3	-72	97*	98*	38	?	55*
CCCNC(=O)N1[C@H](CO)[C@@H](c2ccccc2)[C@@H]1CNC(=O)c1cccc(F)c1	.	-3	-3	-4	.	.	.	.
C[C@@H]1CN([C@H](C)CO)S(=O)(=O)c2ccc(C#Cc3ccc(F)cc3)cc2O[C@H]1CN(C)C(=O)c1ccccn1	.	3	-50	88	.	.	.	.
CCCN1C[C@@H](C)[C@H](OC)CN(C)C(=O)c2cc(NS(=O)(=O)c3ccccc3)ccc2OC[C@@H]1C	0	3	-5	-12	.	.	.	.
COc1ccccc1CNC(=O)C[C@H]1CC[C@H]2[C@@H](COC[C@H](O)CN2Cc2ccc3c(c2)OCO3)O1	.	1	-23	104*	43	20	11	15
CN1c2ccc(-c3ccccc3)cc2[C@@H]2[C@@H](CCN2C(=O)Cc2ccccc2)[C@@H]1CO	.	-2	10	102*	103*	111*	-15	106*
O=C(C[C@@H]1CC[C@@H]2[C@H](COC[C@H](O)CN2Cc2ccc3c(c2)OCO3)O1)Nc1ccc(-c2ccccc2)cc1	.	1	-24	115*	99*	99*	16	30*
COc1ccccc1CCNC(=O)c1cc(-c2ccccc2)nc2ccccc12	0	.	.	.	.	.	.	.
COc1ccccc1C#Cc1ccc2c(c1)O[C@@H](CN(C)Cc1ccncc1)[C@@H](C)CN([C@H](C)CO)S2(=O)=O	-5	-1	-78	98*	102*	104*	-8	-16
Cc1cc(Br)ccc1NC(=O)CSc1nnc(-c2ccccc2O)n1-c1ccccc1	0	.	.	.	.	.	.	.
Cc1ccc(NC(=O)CN(c2cccc(F)c2)S(C)(=O)=O)cc1	0	.	.	.	.	.	.	.
COc1ccc(-n2nnnc2SCC(=O)Nc2cc(C)c(Cl)cc2OC)cc1	0	.	.	.	.	.	.	.
C[C@@H]1CCCCO[C@H](CN(C)C(=O)CCC(F)(F)F)[C@H](C)CN([C@H](C)CO)C(=O)c2cc(NS(=O)(=O)c3ccc(Cl)cc3)ccc2O1	0	-1	-65	101*	100*	61	18	-4
COC(=O)[C@H]1[C@H](CO)[C@H]2Cn3c(ccc(-c4ccccc4OC)c3=O)[C@H]2N1CC1CCOCC1	.	3	5	5	.	.	.	.
C[C@@H]1CCCCO[C@H](CN(C)S(=O)(=O)c2ccc(Cl)cc2)[C@H](C)CN([C@@H](C)CO)C(=O)c2cc(NC(=O)C3CCCCC3)ccc2O1	.	0	-80	108*	103*	84	-8	24
COc1ccc(CN(C)C[C@H]2OCCCC[C@@H](C)Oc3ccc(NC(=O)Nc4ccc(OC)cc4)cc3C(=O)N([C@H](C)CO)C[C@H]2C)cc1	.	0	-65	109*	105*	105*	2	104*
